Laboratory results: ChEMBL document CHEMBL3804761, “Synthesis of a stable and orally bioavailable englerin analogue” (Bioorg Med Chem Lett, 2016)

Key:
Format in all cases: functional
A498 = assay: Growth inhibition of human A498 cells assessed as cell growth at 10 uM incubated for 48 hrs by sulforhodamine B assay relative to control; conditions: A498, 48 h, read-out: Activity
[1] = Growth inhibition of human UACC257 cells incubated for 48 hrs by sulforhodamine B assay; conditions: UACC-257, 48 h
Outline: (§1)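 Tested in the standard NCI 60-cell-line protocol with two-day drug exposure and a sulforhodamine B endpoint. Compounds were first screened at a single final concentration of 10 µM, reported as growth percent. They were then run as five 10-fold dilutions starting from a high concentration of 100 µM to give dose-response curves.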

[2] = Growth inhibition of human UO31 cells assessed as cell growth at 10 uM incubated for 48 hrs by sulforhodamine B assay relative to control; conditions: UO-31, 48 h, read-out: Activity
Outline: (§2)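 NCI 60-cell line standard protocol, one-dose screen: single final concentration 10 µM, 2-day drug exposure, sulforhodamine B (SRB) endpoint; read-out is growth percent relative to untreated control.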

[3] = Growth inhibition of human SF539 cells incubated for 48 hrs by sulforhodamine B assay; conditions: SF-539, 48 h
Outline: (§3)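 NCI 60-cell-line panel, standard protocol. Cells exposed to compound for two days, growth read by sulforhodamine B staining. Tested at five 10-fold dilutions, top concentration 100 µM, to give dose-response curves.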

[4] = Growth inhibition of human Hs 578T cells incubated for 48 hrs by sulforhodamine B assay
[5] = Growth inhibition of human OVCAR3 cells assessed as cell growth at 10 uM incubated for 48 hrs by sulforhodamine B assay relative to control; conditions: OVCAR-3, 48 h, read-out: Activity
Outline: (§4)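 Run in the standard NCI 60-cell-line screen. Cells were exposed to drug for two days, and the read-out was sulforhodamine B staining. Compound was tested at a single final concentration of 10 µM in every line, and results are reported as growth percent.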

M14 = assay: Growth inhibition of human M14 cells incubated for 48 hrs by sulforhodamine B assay; conditions: M14, 48 h; outline: as §3
[6] = Growth inhibition of human IGROV1 cells incubated for 48 hrs by sulforhodamine B assay; conditions: IGROV-1, 48 h; outline: as §3
SK-MEL-2 [7] = assay: Growth inhibition of human SK-MEL-2 cells assessed as cell growth at 10 uM incubated for 48 hrs by sulforhodamine B assay relative to control; conditions: SK-MEL-2, 48 h, read-out: Activity; outline: as §4
[8] = Growth inhibition of human Hs 578T cells assessed as cell growth at 10 uM incubated for 48 hrs by sulforhodamine B assay relative to control; conditions: read-out: Activity
SN12C = assay: Growth inhibition of human SN12C cells incubated for 48 hrs by sulforhodamine B assay; outline: as §1
MDA-MB-231 = assay: Growth inhibition of human MDA-MB-231 cells incubated for 48 hrs by sulforhodamine B assay; conditions: MDA-MB-231, 48 h; outline: as §3
SR = assay: Growth inhibition of human SR cells assessed as cell growth at 10 uM incubated for 48 hrs by sulforhodamine B assay relative to control; conditions: read-out: Activity; outline: as §4
[9] = Growth inhibition of human HCC2998 cells assessed as cell growth at 10 uM incubated for 48 hrs by sulforhodamine B assay relative to control; conditions: HCC 2998, 48 h, read-out: Activity
Outline: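 Single-dose screen in the NCI 60-cell-line panel at one final concentration of 10 µM. Two-day drug exposure with a sulforhodamine B endpoint. Values are growth percent for each cell line.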

MCF7 = assay: Growth inhibition of human MCF7 cells incubated for 48 hrs by sulforhodamine B assay; conditions: MCF7, 48 h; outline: as §3
SK-MEL-2 [10] = assay: Growth inhibition of human SK-MEL-2 cells incubated for 48 hrs by sulforhodamine B assay; conditions: SK-MEL-2, 48 h; outline: as §3
MDA-MB-468 = assay: Growth inhibition of human MDA-MB-468 cells assessed as cell growth at 10 uM incubated for 48 hrs by sulforhodamine B assay relative to control; conditions: MDA-MB-468, 48 h, read-out: Activity; outline: as §4
[11] = Growth inhibition of human DU145 cells incubated for 48 hrs by sulforhodamine B assay; conditions: DU-145, 48 h; outline: as §3
[12] = Growth inhibition of human COLO205 cells assessed as cell growth at 10 uM incubated for 48 hrs by sulforhodamine B assay relative to control; conditions: COLO 205, 48 h, read-out: Activity; outline: as §4
[13] = Growth inhibition of human PC3 cells incubated for 48 hrs by sulforhodamine B assay; conditions: PC-3, 48 h; outline: as §3
[14] = Growth inhibition of human SKOV3 cells incubated for 48 hrs by sulforhodamine B assay; conditions: SK-OV-3, 48 h; outline: as §1
[15] = Growth inhibition of human Caki1 cells incubated for 48 hrs by sulforhodamine B assay; conditions: CAKI-1, 48 h; outline: as §3
U-251 = assay: Growth inhibition of human U251 cells assessed as cell growth at 10 uM incubated for 48 hrs by sulforhodamine B assay relative to control; conditions: U-251, 48 h, read-out: Activity; outline: as §2
[16] = Growth inhibition of human OVCAR4 cells incubated for 48 hrs by sulforhodamine B assay; conditions: OVCAR-4, 48 h; outline: as §3
K562 = assay: Growth inhibition of human K562 cells assessed as cell growth at 10 uM incubated for 48 hrs by sulforhodamine B assay relative to control; conditions: K562, 48 h, read-out: Activity; outline: as §4
[17] = Growth inhibition of human SKOV3 cells assessed as cell growth at 10 uM incubated for 48 hrs by sulforhodamine B assay relative to control; conditions: SK-OV-3, 48 h, read-out: Activity; outline: as §4
NCI-H322M [18] = assay: Growth inhibition of human NCI-H322M cells assessed as cell growth at 10 uM incubated for 48 hrs by sulforhodamine B assay relative to control; conditions: read-out: Activity; outline: as §4
NCI-H322M [19] = assay: Growth inhibition of human NCI-H322M cells incubated for 48 hrs by sulforhodamine B assay; outline: as §3
[20] = Growth inhibition of human HCT15 cells assessed as cell growth at 10 uM incubated for 48 hrs by sulforhodamine B assay relative to control; conditions: HCT-15, 48 h, read-out: Activity; outline: as §4
[21] = read-out: pLC50 (the source's name) (converted)

CC(C)[C@@]12C[C@@H](NC(=O)CO)[C@@](C)(O1)[C@@H]1CC[C@@H](C)[C@H]1[C@@H]2OC(=O)c1ccc2ccccc2c1
growth at 10 µM (A498): -15.2% | GI50 [1]: 16.2 µM | CC50 [1, 21]: 64.6 µM | TGI ([1]; read-out: pTGI (converted)): 32.4 µM | growth at 10 µM [2]: 63.3% | GI50 [3]: 15.5 µM | LC50 [3]: 55 µM | TGI ([3]; read-out: pTGI (converted)): 29.5 µM | GI50 ([4]; read-out: GI50): 2.23 µM | GI50 ([4]; read-out: pGI50 (converted)): 2.24 µM | CC50 [4, 21]: > 100 µM | TGI ([4]; read-out: pTGI (converted)): 8.91 µM | growth at 10 µM [5]: 98.8% | GI50 (M14): 16.6 µM | LC50 (M14): 58.9 µM | TGI (M14; read-out: pTGI (converted)): 31.6 µM | GI50 [6]: 17.8 µM | CC50 [6, 21]: 61.7 µM | TGI ([6]; read-out: pTGI (converted)): 33.1 µM | growth at 10 µM (SK-MEL-2 [7]): 100% | growth at 10 µM [8]: -18.3% | GI50 (SN12C): 11 µM | CC50 (SN12C; [21]): 55 µM | TGI (SN12C; read-out: pTGI (converted)): 24.5 µM | GI50 (MDA-MB-231): 15.1 µM | CC50 (MDA-MB-231; [21]): 67.6 µM | TGI (MDA-MB-231; read-out: pTGI (converted)): 32.4 µM | growth at 10 µM (SR): 82.5% | growth at 10 µM [9]: 105% | GI50 (MCF7): 15.8 µM | CC50 (MCF7; [21]): 72.4 µM | TGI (MCF7; read-out: pTGI (converted)): 33.9 µM | GI50 (SK-MEL-2 [10]): 17 µM | LC50 (SK-MEL-2 [10]): 60.3 µM | TGI (SK-MEL-2 [10]; read-out: pTGI (converted)): 31.6 µM | growth at 10 µM (MDA-MB-468): 81.5% | GI50 [11]: 16.2 µM | CC50 [11, 21]: 56.2 µM | TGI ([11]; read-out: pTGI (converted)): 30.2 µM | growth at 10 µM [12]: 110% | GI50 [13]: 12 µM | CC50 [13, 21]: 52.5 µM | TGI ([13]; read-out: pTGI (converted)): 25.1 µM | GI50 [14]: 15.8 µM | LC50 [14]: 56.2 µM | TGI ([14]; read-out: pTGI (converted)): 30.2 µM | GI50 [15]: 10 µM | LC50 [15]: 50.1 µM | TGI ([15]; read-out: pTGI (converted)): 22.4 µM | growth at 10 µM (U-251): 79.3% | GI50 [16]: 16.2 µM | LC50 (concentration killing 50% of cells) [16]: 61.7 µM | TGI ([16]; read-out: pTGI (converted)): 31.6 µM | growth at 10 µM (K562): 91.2% | growth at 10 µM [17]: 96.4% | growth at 10 µM (NCI-H322M [18]): 89.5% | GI50 (NCI-H322M [19]): 13.5 µM | LC50 (NCI-H322M [19]): 52.5 µM | TGI (NCI-H322M [19]; read-out: pTGI (converted)): 26.9 µM | growth at 10 µM [20]: 90.8%
